Experimental data taken from ChEMBL document CHEMBL1795208 (J Med Chem, 2011).

Tests used:
Assay type in all cases: functional, cell-based
[1] = system: MCF7; assay: Antiproliferative activity against human MCF7 cells expressing estrogen receptor after 72 hrs by MTS/PMS assay; settings: MCF7, 72 h
How it was run: (§1)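 Cells kept in Advanced DMEM/F12 (1:1) with non-essential amino acids, 2 mM L-glutamine, penicillin, streptomycin and 10% FBS at 37 °C, 5% CO2. Seeded at 2000/well, attached overnight. Compound added in DMSO across a concentration range (1% DMSO final) for 72 h. Viable cells read by MTS/PMS and normalized to 1% DMSO controls (100%). IC50 taken from separate triplicate experiments.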

[2] = system: SK-BR-3; assay: Antiproliferative activity against human SKBR3 cells expressing HER2 after 72 hrs by MTS/PMS assay; settings: SK-BR-3, 72 h; how it was run: as §1
[3] = Antiproliferative activity against human androgen-independent PC3MM2 cells after 72 hrs by MTS/PMS assay; settings: PC3MM2, 72 h; how it was run: as §1

Compound | IC50 [1] [µM] | IC50 [2] [µM] | IC50 [3] [µM]
CO[C@H]1[C@H](OC(=O)c2ccc(C)[nH]2)[C@H](O)[C@@H](Oc2ccc3c(O)c(NC(=O)c4c[nH]c(C(=O)Nc5c(O)c6ccc(O[C@H]7OC(C)(C)[C@@H](OC)[C@H](OC(=O)c8ccc(C)[nH]8)[C@@H]7O)c(C)c6oc5=O)c4C)c(=O)oc3c2C)OC1(C)C [COUMERMYCIN A1] | – | 70 | –
CC(C)=CCc1cc(C(=O)Nc2cc3ccc(OC4CCN(C)CC4)c(C)c3oc2=O)ccc1O | – | – | 1.37
COc1cccc(-c2cc(C(=O)Nc3cc4cc(OC)c(OC5CC(C)(C)C[C@@H](O)[C@H]5O)c(C)c4oc3=O)ccc2OC)c1 (stereo partly specified) | > 100 | > 100 | –
COc1cccc(-c2cc(C(=O)Nc3cc4cc(OC)c(OC5CC(C)C[C@@H](O)[C@H]5O)c(C)c4oc3=O)ccc2OC)c1 (stereo partly specified) | > 100 | > 100 | –
CC(=O)Oc1ccc(C(=O)Nc2cc3ccc(OC4CCN(C)CC4)c(C)c3oc2=O)cc1CC=C(C)C | – | – | 2.12
COc1cccc(-c2cc(C(=O)Nc3cc4ccc(OC5CCC[C@@H](O)[C@H]5O)c(OC)c4oc3=O)ccc2OC)c1 (stereo partly specified) | 5.46 | 7.44 | –
COc1c(OCCCN(C)C)ccc2cc(NC(=O)c3ccc(O)c(CC=C(C)C)c3)c(=O)oc12 | 3.26 | 0.77 | 9.24
CC(=O)Oc1ccc(C(=O)Nc2cc3ccc(OCCCN(C)C)c(C)c3oc2=O)cc1CC=C(C)C | – | – | 1.42
CO[C@@H]1[C@@H](O)[C@@H](O)[C@H](Oc2ccc3cc(NC(=O)CCCCC(=O)Nc4cc5ccc(O[C@H]6OC(C)(C)[C@@H](OC)[C@H](O)[C@@H]6O)cc5oc4=O)c(=O)oc3c2C)OC1(C)C | – | 2 | –
CC(C)=CCc1cc(C(=O)Nc2cc3ccc(OCCCN(C)C)c(C)c3oc2=O)ccc1O | – | – | 1.81
COc1cccc(-c2cc(C(=O)Nc3cc4ccc(OCC(O)CO)c(C)c4oc3=O)ccc2OC)c1 (stereo unspecified) | > 50 | > 50 | 0.19
COc1cccc(-c2cc(C(=O)Nc3cc4ccc(OC5CC(C)(C)C[C@@H](O)[C@H]5O)c(OC)c4oc3=O)ccc2OC)c1 (stereo partly specified) | 1.56 | 3.45 | –

More lines, in order of falling IC50 [2], values ahead:

IC50 [1] [µM] | IC50 [2] [µM] | Compound | IC50 [3] [µM]
20.5 | 19.4 | COc1cccc(-c2cc(C(=O)Nc3cc4cc(OC)c(OCC(O)CO)c(C)c4oc3=O)ccc2OC)c1 (stereo unspecified) | –
10.1 | 8.18 | COc1cccc(-c2cc(C(=O)Nc3cc4cc(OC)c(OC5CCC[C@@H](O)[C@H]5O)c(C)c4oc3=O)ccc2OC)c1 (stereo partly specified) | –
– | 7.5 | CO[C@@H]1[C@@H](OC(N)=O)[C@@H](O)[C@H](Oc2ccc3cc(NC(=O)c4ccc(O)c(CC=C(C)C)c4)c(=O)oc3c2C)OC1(C)C | –
18.7 | 7.5 | COc1cccc(-c2cc(C(=O)Nc3cc4ccc(OC5OC(C)(C)[C@H](OC)[C@@H](O)[C@H]5O)c(C)c4oc3=O)ccc2OC)c1 (stereo partly specified) | –
8.52 | 6.38 | COc1cccc(-c2cc(C(=O)Nc3cc4ccc(OC5CC(C)C[C@@H](O)[C@H]5O)c(OC)c4oc3=O)ccc2OC)c1 (stereo partly specified) | –
5.23 | 1.13 | Cc1c(OCCCN(C)C)ccc2cc(NC(=O)c3cc4ccccc4[nH]3)c(=O)oc12 | 13.7
1.64 | 1.07 | COc1c(OC2CCN(C)CC2)ccc2cc(NC(=O)c3ccc(OC(C)=O)c(CC=C(C)C)c3)c(=O)oc12 | 3.98
2.14 | 0.78 | COc1c(OCCCN(C)C)ccc2cc(NC(=O)c3ccc(OC(C)=O)c(CC=C(C)C)c3)c(=O)oc12 | 4.59
– | 0.5 | CO[C@@H]1[C@@H](O)[C@@H](O)[C@H](Oc2ccc3cc(NC(=O)c4ccc(O)c(CC=C(C)C)c4)c(=O)oc3c2C)OC1(C)C | –
0.58 | 0.42 | COc1cc2cc(NC(=O)c3ccc(OC(C)=O)c(CC=C(C)C)c3)c(=O)oc2c(C)c1OC1CCN(C)CC1 | 1.41
0.8 | 0.39 | COc1cc2cc(NC(=O)c3ccc(O)c(CC=C(C)C)c3)c(=O)oc2c(C)c1OCCCN(C)C | 1.38
– | 0.37 | CO[C@@H]1[C@@H](O)[C@@H](O)[C@H](Oc2ccc3cc(NC(=O)c4cc5ccccc5[nH]4)c(=O)oc3c2C)OC1(C)C | –
